Screening data deposited in PubChem BioAssay by several laboratories.
procasp3 activ: activators of human procaspase-3 D3A mutant, primary screen, biochemical, absorbance, PC-3 D3A mutant, single concentration; Caspase-3 (Homo sapiens), P42574; recombinant procaspase-3 D3A, Ac-DEVD-pNA absorbance 405 nm; activation, % at 8.5 µM; 330,000 compounds, 0.11% hits;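 active = activation above the mean of all tested compounds plus 3 SD, cut at about 21% in these data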;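 note: 0% = DMSO alone and 100% = DMSO wells spiked with extra 5 µM PC-3 D3A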
Target sequence (P42574 whole entry D9A/D28A/D175A): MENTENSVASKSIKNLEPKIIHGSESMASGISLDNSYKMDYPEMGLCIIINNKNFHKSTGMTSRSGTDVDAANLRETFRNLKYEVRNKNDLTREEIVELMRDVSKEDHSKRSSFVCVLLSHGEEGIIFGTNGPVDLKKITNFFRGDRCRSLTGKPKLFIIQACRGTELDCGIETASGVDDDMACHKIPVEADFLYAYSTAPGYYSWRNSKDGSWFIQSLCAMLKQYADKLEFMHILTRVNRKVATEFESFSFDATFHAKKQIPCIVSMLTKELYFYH
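Test system: Procaspase-3 D3A mutant; medium: Zinc-free HEPES/NaCl buffer with 0.01% Triton X-100 at pH 7.4; reagent: DEVD-pNA substrate; doses: one concentration, 8.5 µM nominal, 0.8% DMSO; times: 1 h preincubation plus 2 h reaction at 25 °C; signal: Epi-absorbance at 405 nm of released p-nitroaniline, 0 and 120 min; replicates: singlicate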
GRIN3A LBD mod: binders of NR3A ligand-binding domain, primary screen, biophysical, differential scanning fluorimetry, uHTS; Glutamate receptor ionotropic, NMDA 3A (GRIN3A) ligand-binding domain; 340,000 compounds, 2.5% hits; Tm shift relative to glycine control, % at 25 µM; NR3A LBD differential scanning fluorimetry, Tm shift; 0% = protein alone, 100% = glycine-bound protein;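 active = melting temperature shift of at least 10% of the positive control shift, at one fixed dose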
aDG glyco act: activators of alpha-DG glycosylation, primary screen, uHTS, Pro5-aDG cells, AlphaScreen | alpha-DG glycosylation AlphaScreen (IIH6); 0% Pro5, 100% B10-LARGE cell signal | activation, % at 10 µM | 360,000 compounds, 0.22% hits | AID 624168, 2012;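 active = activation of at least 8% versus controls, or a plate z-score of at least 8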;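 note: Pro5 are CHO cells carrying HIG-tagged alpha-DG that lacks glycosylation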
proCasp7 act: procaspase-7 activators, primary screen, counter-screen for procaspase-3 activator project, biochemical, absorbance, HTS, human; Caspase-7 (Homo sapiens), P55210; recombinant procaspase-7, Ac-DEVD-pNA absorbance 405 nm; D23A/D198A/D206A triple mutant, cannot self-cleave; scale: DMSO 0, 5 µM enzyme 100; activation, % at 8.5 µM; 330,000 compounds, 0.093% hits;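 active = percent activation above the screen-wide mean plus 3 SD, cut at about 25% in these data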
Target sequence (P55210 whole entry D23A/D198A/D206A): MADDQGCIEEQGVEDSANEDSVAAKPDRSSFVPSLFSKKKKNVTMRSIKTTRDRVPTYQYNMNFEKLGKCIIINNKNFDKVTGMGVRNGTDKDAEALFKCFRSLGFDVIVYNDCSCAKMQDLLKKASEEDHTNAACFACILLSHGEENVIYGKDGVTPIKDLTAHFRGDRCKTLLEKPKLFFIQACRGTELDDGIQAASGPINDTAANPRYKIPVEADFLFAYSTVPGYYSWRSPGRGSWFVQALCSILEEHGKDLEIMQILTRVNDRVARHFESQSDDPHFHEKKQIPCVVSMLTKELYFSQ
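buffer or medium = Zinc-free HEPES/NaCl buffer, pH 7.4 | material = Procaspase-7 triple mutant (PC-7 D3A) | input = 2 µM procaspase-7 mutant as dispensed | signal = Epi-absorbance of released pNA at 405 nm, two timepoints | timing = 1 h preincubation, 2 h reaction | replicates = singlicate compound testing | evaluation = % activation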
MPTP inh: mitochondrial permeability transition pore inhibitors, primary screen, biochemical, isolated mouse mitochondria, absorbance; inhibition, % at 10 µM; AID 602449, 2012; 360,000 compounds, 1.4% hits; Ca2+ swelling absorbance, 30 min;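 active = inhibition of 50% or more, scaled per plate between neutral and stimulator controls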;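 note: 0% = DMSO wells given calcium and 100% = 1 mM EGTA wells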
Active calls of the source: *; nt = not tested or not shown. This is a sample that favours compounds with a hit; in the whole collection about 3.7% have one here.

SMILES	procasp3 activ	GRIN3A LBD mod	aDG glyco act	proCasp7 act	MPTP inh
CCOc1ccc(/C=C(\C(=O)O)c2ccc(S(=O)(=O)N3CCOCC3)s2)cc1OC	6.6	12.2*	-0.2	-6.2	-1.2
CC(Nc1cccc2ccccc12)C(=O)N/N=C/c1ccc([N+](=O)[O-])cc1 (stereo unspecified)	-8.2	22.1*	0.0	-7.2	13.6
COc1ccccc1[C@@]1(C)ON(c2ccccc2C(F)(F)F)C1=O	5.8	2.4	0.6	8.9	0.9
CCOC(=O)c1ccc(N2C(=O)c3n[nH]c(-c4ccco4)c3C2c2ccc([N+](=O)[O-])cc2)cc1 (stereo unspecified)	5.6	26.7*	0.8	-1.5	-0.2
O=C(c1ccccc1)c1ccc2nc(-c3ccc(NC(=O)c4ccccc4Br)cc3)[nH]c2c1	11.8	9.0	0.1	-2.2	-0.7
COc1ccccc1CC(=O)N1CCC(n2nccc2NC(=O)C2CCOC2)CC1 (stereo unspecified)	-0.6	10.2*	0.1	10.6	-0.5
CNS(=O)(=O)c1ccc(CNC[C@H]2O[C@@H](n3cnc4c(=O)[nH]c(N)nc43)[C@H](O)[C@@H]2O)cc1	nt	nt	0.0	nt	-0.4
O=C(c1ccco1)N1CCN(Cc2nnnn2CCc2ccccc2)CC1	-0.1	13.0*	0.1	12.1	-0.2
CC1=NN(c2cccc(Cl)c2)C(=O)C1	7.5	11.4*	0.3	2.3	38.6
CCN(CC)S(=O)(=O)c1ccc(N/N=C/c2ccccc2OCC(=O)O)c([N+](=O)[O-])c1	-4.9	-5.9	-0.2	-1.0	0.2
Cc1nc(NC(=O)CSc2ccc(-c3nc4ccccc4[nH]3)cn2)sc1C	-5.5	19.6*	0.7	0.5	-9.0
CCCN1C(=O)/C(=C\c2ccncc2)SC1=Nc1ccccc1	-7.1	8.6	0.2	-7.3	1.3
COC(=O)c1ccc(NC(C(=O)OC)C(C)C)c([N+](=O)[O-])c1 (stereo unspecified)	11.5	8.6	0.2	-3.6	1.5
CCc1ccccc1NC(=O)CN1CCN(C(=O)CN2C(=O)NC3(CCCCC3C)C2=O)CC1 (stereo unspecified)	nt	20.8*	0.0	nt	-1.8
Cc1ccccc1OCC(=O)OCC(=O)c1ccc(OC(=O)c2ccccc2)cc1	-1.8	-0.5	0.2	8.7	-2.0
COc1ccc(/C=N\NS(=O)(=O)c2ccc(C)cc2)cc1COc1ccccc1[N+](=O)[O-]	5.2	11.6*	-0.3	-1.6	2.6
O=C(NC(=S)Nc1ccc(NC(=O)c2cccs2)cc1)c1ccco1	-4.2	24.0*	-0.2	-11.4	0.7
CN(C)c1ccc(/C=N/NC(=O)c2cc(-c3ccc4c(c3)OCO4)n[nH]2)cc1	-0.8	12.4*	-0.1	-5.4	5.3
Cc1ccc(OCCCNC2CCCC2)cc1	-3.7	0.3	0.2	-0.9	0.1
C#CCNC(=O)C[C@@H]1C[C@@]2(C(=O)OC)CCCCC=C2N(CCC2=CCCCC2)C1=O	nt	nt	-0.4	nt	-0.2
Cc1cccc(NC(=O)NNC(=O)c2sccc2-n2cccc2)c1	-3.6	13.4*	0.0	2.6	-0.2
COCCOC(=O)N1CCCCC1c1cc(C(=O)NCc2ccc(Cl)c(Cl)c2)no1 (stereo unspecified)	nt	nt	0.0	nt	0.6
CCOC(=O)c1c(C)[nH]c(C)c1C(=O)COC(=O)c1cccc(S(=O)(=O)NC)c1	-1.0	0.3	-0.1	-3.5	-0.3
O=C(CSc1nc(Nc2ccccc2)nc(N2CCOCC2)n1)Nc1cccc([N+](=O)[O-])c1	-5.2	16.7*	-0.1	-3.0	7.0
CC(=O)Nc1ccc(NC(=O)Nc2ccc(C)c(C)c2)cc1	-1.3	13.2*	0.3	-6.0	0.3
SMILES	procasp3 activ	GRIN3A LBD mod	aDG glyco act	proCasp7 act	MPTP inh
Cc1ccc2nc(-c3ccc(NC(=O)c4ccco4)cc3)[nH]c2c1	12.2	31.1*	0.3	-2.5	-1.6
O=C(NC(=S)Nc1nc2c(s1)CCCC2)c1ccc(C(=O)c2ccccc2)cc1	-2.1	-2.1	0.3	-5.4	5.7
CC(C)c1ccc(/C=C/C(=O)Nc2nc3ccc([N+](=O)[O-])cc3s2)cc1	-0.9	7.5	-0.4	16.3	36.6
COc1ccc(CC(=O)Nc2cccc(SC)c2)cc1	-0.9	15.9*	0.1	-5.5	1.0
CCOc1ccc2c(c1)C(NC(C)=O)C(=O)N2CCN1CCOCC1 (stereo unspecified)	nt	-2.7	-0.1	nt	-0.3
Cc1cccc(N2CCN(CC(=O)Nc3ccccc3[N+](=O)[O-])CC2)c1C	9.8	15.3*	-0.3	-1.3	2.4
CCOC(=O)C1CCCN(C(=O)c2ccc3ncsc3c2)C1 (stereo unspecified)	-11.1	-0.8	3.0	-5.2	0.4
O=C(Nc1ccc(S(=O)(=O)N2CCCc3ccccc32)cc1)C1CCCO1 (stereo unspecified)	0.8	11.1*	-0.1	5.9	-0.9
O=C(Nc1ccc(NC(=O)c2cccs2)cc1)c1ccc2c(c1)OCO2	-1.7	13.7*	-0.1	11.9	0.1
NC(=O)Cn1nc(C(F)(F)F)c2c1CCCC2	8.2	27.3*	0.0	2.0	0.4
Cc1cccc(NC(=O)c2cccnc2)c1	0.1	-0.7	0.4	5.4	-1.1
COc1ccc(C(=O)Nc2ccc(OCc3ccccc3)cc2)cc1[N+](=O)[O-]	-1.4	34.2*	0.0	13.8	15.4
CC(=O)N(C)c1ccc(NC(=O)C(Sc2ccccc2)c2ccccc2)cc1 (stereo unspecified)	-1.5	-1.4	-0.2	7.2	-0.8
Cc1ccc(NC(=O)CSc2nc3nc(C)c(Br)cc3[nH]2)cc1F	-5.6	13.9*	0.1	1.8	33.7
CSCC[C@H](NC(=O)[C@H](Cc1ccccc1)n1c(=O)[nH]c2ccccc2c1=O)C(=O)N1CCC(C(=O)O)CC1	-2.8	-0.5	-0.2	-6.6	-1.5
CN1CCN(c2nc(C#N)cc(-c3ccccc3)n2)CC1	8.3	10.8*	0.1	-5.0	1.4
CN(C)S(=O)(=O)c1ccc(NC(=O)CSc2nnc(-c3ccco3)n2N)cc1	1.6	-0.8	-0.1	9.8	-0.5
CC(C)C(=O)Nc1nnc(SCC(=O)Nc2ccc3c(c2)OCO3)s1	0.1	36.5*	0.3	-0.4	0.9
O=C(C1CCN(c2nnc(N3CCCC3=O)s2)CC1)N1CCN(c2cccc(C(F)(F)F)c2)CC1	-2.6	16.9*	0.3	-7.8	-0.4
C[C@H](CO)N1C[C@H](C)[C@H](CN(C)S(=O)(=O)c2cccc(C#N)c2)OCc2cnnn2CCCC1=O	nt	nt	-0.2	nt	-0.6
COc1ccc(-c2cc(-c3nnc(COC(=O)c4ccc(O)cc4)o3)c3ccccc3n2)cc1OC	-18.6	15.2*	-0.8	-21.2	0.0
CCc1ccc(Nc2nnc(SCc3cc(=O)n4ccsc4n3)s2)cc1	3.1	3.1	0.1	8.2	0.6
COc1ccc2c(COC(=O)[C@@H]3CCCN3S(=O)(=O)c3ccc(Cl)cc3)cc(=O)oc2c1	nt	2.1	-0.2	nt	-0.5
COC(CNC(=S)Nc1ccc([N+](=O)[O-])cc1)OC	-4.2	-0.1	-0.3	2.2	26.2
